Experimental data reported in ChEMBL document CHEMBL2057168, “(1aR,5aR)1a,3,5,5a-Tetrahydro-1H-2,3-diaza-cyclopropa[a]pentalene-4-carboxylic acid (MK-1903): a potent GPR109a agonist that lowers free fatty acids in humans” (J Med Chem, 2012).

Tests used:
Rhesus monkey [1] = test: Dose normalized AUC in po dosed rhesus monkey; format: ADME, organism-based, Macaca mulatta; settings: in vivo
[2] = Blood clearance in mouse; format: ADME, organism-based; settings: whole blood
How it was run: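 Pharmacokinetics across species; for mice, clearance determined in blood rather than plasma following dosing.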

[3] = Tmax in human at 150 mg, po TID administered on day 1 followed by 2-days wash out period after which dosing continued up to day 11 measured on day 4; format: ADME, organism-based; settings: in vivo
How it was run: (§1)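 Double-blind, placebo-controlled, randomized multiple oral dose study in healthy male volunteers (cohorts of eight; six active, two placebo). Dose given on day 1, then a two-day washout, then dosing days 4–11; for the QD arm, subjects were titrated over days 1–4. Venous plasma sampled predose and 0.5, 1, 1.5, 2, 4, 6, 8, 10, 12 h postdose on days 1, 4 and 11. Tmax reported as median (min–max).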

Homo sapiens [4] = test: Toxicity in human assessed as occurrence of flushing at 10 to >10 mg administered for 1 to 2 days as divided dose; format: organism-based; settings: in vivo
How it was run: (§2)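 Healthy volunteers scored subject-reported flushing with a flushing symptoms questionnaire after single oral doses and during repeat divided daily dosing.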

Rhesus monkey [5] = test: Dose normalized Cmax in po dosed rhesus monkey; format: ADME, organism-based, Macaca mulatta; settings: in vivo
[6] = Cmax in human at 100 mg, po BID administered on day 1 followed by 2-day wash out period after which dosing continued up to day 11 measured on day 11; format: ADME, organism-based; set-up: dose 100 mg, route oral; settings: in vivo
How it was run: (§3)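 Double-blind, placebo-controlled, randomized dose-escalation study in healthy male volunteers, six cohorts of eight (six active, two placebo). Oral dose on day 1, two-day washout, then dosing days 4–11; the 200 mg qd cohort was titrated over days 1–4. Venous blood taken predose and at 0.5–12 h on days 1, 4 and 11; plasma drug measured. τ 12 h (bid), 24 h (qd), 8 h (tid), 6 h (qid).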

[7] = Cmin in human at 150 mg, po BID administered on day 1 followed by 2-day wash out period after which dosing continued up to day 11 measured on day 11 at 12 hrs; format: ADME, organism-based; settings: in vivo, read-out: Cmin
How it was run: (§4)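 Healthy male volunteers took part in a double-blind, randomized, placebo-controlled dose-escalation study, with cohorts of 8 (6 on drug, 2 on placebo). Each subject got an oral dose on day 1, then a 2-day washout, then dosing on days 4–11. The 200 mg qd group was titrated over days 1–4. Venous plasma was sampled predose and 0.5–12 h postdose on days 1, 4 and 11, and predose on days 5–10 for troughs.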

[8] = Apparent half life in human at 175 mg, po QID administered on day 1 followed by 2-days wash out period after which dosing continued up to day 11 measured on day 11; format: ADME, organism-based; settings: in vivo, read-out: t1/2(app) (converted); how it was run: as §3
Cytochrome P450 2C8 = target: T1, Cytochrome P450 2C8 (Homo sapiens, UniProt P10632); test: Activity at CYP2C8; format: ADME
T1 sequence (P10632 whole entry): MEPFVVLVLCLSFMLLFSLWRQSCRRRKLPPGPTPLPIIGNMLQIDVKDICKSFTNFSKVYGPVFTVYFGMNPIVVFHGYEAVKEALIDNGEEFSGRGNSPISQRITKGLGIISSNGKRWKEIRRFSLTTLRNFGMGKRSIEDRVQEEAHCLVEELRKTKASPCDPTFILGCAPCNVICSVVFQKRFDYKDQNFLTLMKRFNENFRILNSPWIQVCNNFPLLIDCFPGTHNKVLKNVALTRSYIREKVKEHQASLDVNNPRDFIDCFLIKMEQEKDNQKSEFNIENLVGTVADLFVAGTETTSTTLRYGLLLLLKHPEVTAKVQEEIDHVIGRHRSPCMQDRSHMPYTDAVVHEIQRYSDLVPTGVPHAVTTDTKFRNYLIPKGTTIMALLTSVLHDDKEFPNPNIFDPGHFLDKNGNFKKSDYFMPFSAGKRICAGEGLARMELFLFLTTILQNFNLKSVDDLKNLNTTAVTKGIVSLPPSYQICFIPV

[9] = Tmax in human at 150 mg, po BID administered on day 1 followed by 2-day wash out period after which dosing continued up to day 11 measured on day 4; format: ADME, organism-based; settings: in vivo; how it was run: as §1
[10] = Apparent half life in human at 150 mg, po TID administered on day 1 followed by 2-day wash out period after which dosing continued up to day 11 measured on day 11; format: ADME, organism-based; settings: in vivo, read-out: t1/2(app) (converted); how it was run: as §3
Homo sapiens [11] = test: Toxicity in dyslipedimc patient assessed as flushing at 150 mg administered TID during four week study; format: organism-based; settings: in vivo
Rattus norvegicus = test: Dose normalized Cmax in Sprague-Dawley rat at 10 mg/kg, po; format: ADME, organism-based; set-up: dose 10 mg/kg, route oral; settings: in vivo
How it was run: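 Male Sprague-Dawley rats were dosed at 10 mg/kg po or 2 mg/kg iv in 80% PEG400/20% phosphate-buffered saline, fasted overnight before the oral dose. Jugular blood was sampled serially from 0.25 to 21 h over 24 h, and heparinized plasma was prepared. Drug was assayed by HPLC/MS/MS (quantitation range 1–2000 ng/mL).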

[12] = Volume of distribution in mouse; format: ADME, organism-based; settings: in vivo
[13] = Tmax in human at 50 mg, po BID administered on day 1 followed by 2-day wash out period after which dosing continued up to day 11 measured on day 4; format: ADME, organism-based; settings: in vivo; how it was run: as §1
[14] = Tmax in human at 150 mg, po BID administered on day 1 followed by 2-day wash out period after which dosing continued up to day 11 measured on day 11; format: ADME, organism-based; settings: in vivo; how it was run: as §1
[15] = AUC (0 to 8 hrs) in human at 150 mg, po TID administered on day 1 followed by 2-days wash out period after which dosing continued up to day 11 measured on day 11; format: ADME, organism-based; set-up: time < 8 hr, dose 150 mg, route oral; settings: plasma; how it was run: as §3
[16] = Cmin in human at 150 mg, po TID administered on day 1 followed by 2-days wash out period after which dosing continued up to day 11 measured on day 11 at 8 hrs; format: ADME, organism-based; settings: in vivo, read-out: Cmin; how it was run: as §4
Homo sapiens [17] = test: Toxicity in human assessed as occurrence of flushing at 10 to >10 mg administered as single dose; format: organism-based; settings: in vivo; how it was run: as §2
[18] = Cmax in human at 175 mg, po QID administered on day 1 followed by 2-days wash out period after which dosing continued up to day 11 measured on day 11; format: ADME, organism-based; set-up: dose 175 mg, route oral; settings: in vivo; how it was run: as §4
[19] = Cmax in human at 150 mg, po BID administered on day 1 followed by 2-day wash out period after which dosing continued up to day 11 measured on day 11; format: ADME, organism-based; set-up: dose 150 mg, route oral; settings: in vivo; how it was run: as §4
[20] = Cmin in human at 150 mg, po TID administered on day 1 followed by 2-days wash out period after which dosing continued up to day 11 measured on day 1 at 8 hrs; format: ADME, organism-based; settings: in vivo, read-out: Cmin; how it was run: as §4
[21] = Tmax in human at 175 mg, po QID administered on day 1 followed by 2-days wash out period after which dosing continued up to day 11 measured on day 4; format: ADME, organism-based; settings: in vivo; how it was run: as §1
Canis familiaris = test: Dose normalized AUC in po dosed dog; format: ADME, organism-based, Canis lupus familiaris; settings: in vivo
[22] = Cmax in human at 175 mg, po QID administered on day 1 followed by 2-days wash out period after which dosing continued up to day 11 measured on day 1; format: ADME, organism-based; set-up: dose 175 mg, route oral; settings: in vivo; how it was run: as §4
Homo sapiens [23] = test: Antidyslipedic activity in human assessed as decrease in free fatty acid level at 50 to 200 mg, po administered as a single dose measured after 1 to 2 hrs relative to placebo control; format: functional; set-up: scale not given: the % may be the effect or the level left
[24] = Terminal half life in dog; format: ADME, organism-based, Canis lupus familiaris; settings: in vivo, read-out: beta t1/2 (converted)
[25] = Tmax in human at 50 mg, po BID administered on day 1 followed by 2-day wash out period after which dosing continued up to day 11 measured on day 11; format: ADME, organism-based; settings: in vivo; how it was run: as §1

## O=C(O)c1n[nH]c2c1C[C@H]1C[C@@H]21
Rhesus monkey [1]
  AUC/dose: 8.5 µM·kg·h/mg
[2]
  clearance: 10 mL/min/kg
[3]
  Tmax: 0.5 h
Homo sapiens [4]
  Activity: Non-toxic
Rhesus monkey [5]
  Cmax/dose: 5.1 µM·kg/mg
[6]
  Cmax: 32.5 nM
[7]
  concentration at 12 h: 0.208 nM
[8]
  half-life: 6 h
Cytochrome P450 2C8
  Activity: Not Active
[9]
  Tmax: 1.5 h
[10]
  half-life: 11 h
Homo sapiens [11]
  Activity: Non-toxic
Rattus norvegicus
  Cmax/dose: 3.7 µM·kg/mg
[12]
  Vd: 0.75 L/kg
[13]
  Tmax: 1.25 h
[14]
  Tmax: 1 h
[15]
  AUC at 8 h: 0.0879 µM·h
[16]
  concentration at 8 h: 0.708 nM
Homo sapiens [17]
  Activity: Toxic
[18]
  Cmax: 56 nM
[19]
  Cmax: 27.7 nM
[20]
  concentration at 8 h: 0.869 nM
[21]
  Tmax: 1 h
Canis familiaris
  AUC/dose: 33.3 µM·kg·h/mg
[22]
  Cmax: 52.6 nM
Homo sapiens [23]
  Activity: 90%
[24]
  half-life: 3.4 h
[25]
  Tmax: 0.5 h
